These results are taken from ChEMBL document CHEMBL4311947, “Discovery of Novel Naphthylphenylketone and Naphthylphenylamine Derivatives as Cell Division Cycle 25B (CDC25B) Phosphatase Inhibitors: Design, Synthesis, Inhibition Mechanism, and in Vitro Efficacy against Melanoma Cell Lines” (J Med Chem, 2019).

Active and inactive are the calls of the source. The calls are words filed in the database; no cut-off is given here.

Assay [1] addresses T1, M-phase inducer phosphatase 2 (Homo sapiens) (UniProt P30305).
T1 sequence (whole entry): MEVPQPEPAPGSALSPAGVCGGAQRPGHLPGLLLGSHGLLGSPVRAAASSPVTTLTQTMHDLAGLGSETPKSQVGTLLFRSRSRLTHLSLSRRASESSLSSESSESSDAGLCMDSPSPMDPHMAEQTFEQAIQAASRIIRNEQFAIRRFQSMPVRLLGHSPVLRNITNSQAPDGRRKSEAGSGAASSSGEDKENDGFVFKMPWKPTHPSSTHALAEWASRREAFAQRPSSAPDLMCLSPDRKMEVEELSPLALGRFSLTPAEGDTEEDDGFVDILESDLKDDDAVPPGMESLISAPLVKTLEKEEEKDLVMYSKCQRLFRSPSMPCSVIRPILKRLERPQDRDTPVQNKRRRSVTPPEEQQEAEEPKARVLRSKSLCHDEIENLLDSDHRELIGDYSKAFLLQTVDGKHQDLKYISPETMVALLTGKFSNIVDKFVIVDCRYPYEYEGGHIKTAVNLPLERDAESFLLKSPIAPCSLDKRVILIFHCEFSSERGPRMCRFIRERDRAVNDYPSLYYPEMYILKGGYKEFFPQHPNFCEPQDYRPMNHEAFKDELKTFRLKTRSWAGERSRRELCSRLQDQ
Briefly: Inhibition of N-terminal His6-tagged human CDC25B (377 to 550 residues) expressed in Escherichia coli BL21(DE3) cells assessed as reduction in Vmax using OMFP as substrate by double reciprocal Lineweaver-Burk plot analysis. In a few lines: (§1)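 Recombinant CDC25 form (15–25 nM) in 20 mM Tris-HCl pH 7.8, 0.5 mM TCEP, 1% (v/v) DMSO, with or without inhibitor. Reaction started with 0.5–25 µM OMFP; O-methylfluorescein formation followed continuously at 30°C (ex 485/em 530 nm). Initial rates (AU/min) analysed in Lineweaver-Burk plots for Vmax, KM and mechanism; Ki averaged from at least three independent experiments, only roughly estimated for mixed inhibition.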

Assay [2] deals with T2, M-phase inducer phosphatase 2 (Homo sapiens, UniProt P30305).
T2 sequence (P30305 whole entry): T1 sequence (whole entry)
Briefly: Non-competitive inhibition of N-terminal His6-tagged human CDC25B (377 to 550 residues) expressed in Escherichia coli BL21(DE3) cells using OMFP as substrate by double reciprocal Lineweaver-Burk plot analysis. In a few lines:
as §1

Assay [3] deals with T2, M-phase inducer phosphatase 2. Briefly: Mixed inhibition of N-terminal His6-tagged human CDC25B (377 to 550 residues) expressed in Escherichia coli BL21(DE3) cells using OMFP as substrate by double reciprocal Lineweaver-Burk plot analysis. In a few lines: as §1
For assay [4] the target is unchanged. Briefly: Uncompetitive inhibition of N-terminal His6-tagged human CDC25B (377 to 550 residues) expressed in Escherichia coli BL21(DE3) cells using OMFP as substrate by double reciprocal Lineweaver-Burk plot analysis. In a few lines:
as §1

Assay [5] addresses T1, M-phase inducer phosphatase 2 (Homo sapiens). Briefly: Inhibition of N-terminal His6-tagged human CDC25B (377 to 550 residues) expressed in Escherichia coli BL21(DE3) cells at 3 uM by spectrofluorimetric analysis. In a few lines: (§2)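 Intrinsic fluorescence of 1 µM recombinant CDC25B in 20 mM Tris·HCl pH 7.8, 0.5 mM TCEP, 0.5% (v/v) DMSO, recorded at 20°C with 280 nm excitation and 10 nm slits, without or with added NPA derivative. OMFP substrate omitted.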

For assay [6], the target named is T3, M-phase inducer phosphatase 3 (Homo sapiens, UniProt P30307).
T3 sequence (P30307 whole entry): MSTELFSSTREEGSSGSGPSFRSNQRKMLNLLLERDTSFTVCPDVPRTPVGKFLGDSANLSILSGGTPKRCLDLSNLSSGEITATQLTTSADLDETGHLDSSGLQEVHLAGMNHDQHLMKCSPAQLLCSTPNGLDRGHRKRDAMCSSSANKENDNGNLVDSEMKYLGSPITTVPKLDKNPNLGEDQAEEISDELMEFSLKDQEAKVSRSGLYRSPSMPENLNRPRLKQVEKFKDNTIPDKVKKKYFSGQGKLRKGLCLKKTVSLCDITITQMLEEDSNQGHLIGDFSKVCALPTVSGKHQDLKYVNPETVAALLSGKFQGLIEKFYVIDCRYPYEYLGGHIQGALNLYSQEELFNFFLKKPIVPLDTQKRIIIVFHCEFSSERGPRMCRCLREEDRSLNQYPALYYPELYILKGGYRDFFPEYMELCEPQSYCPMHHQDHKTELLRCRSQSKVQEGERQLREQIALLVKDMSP
Briefly: Inhibition of N-terminal His6-tagged human CDC25C (280 to 454 residues) expressed in Escherichia coli BL21(DE3) cells using OMFP as substrate by double reciprocal Lineweaver-Burk plot analysis. In a few lines:
as §1

Assay [7] deals with T1, M-phase inducer phosphatase 2 (Homo sapiens). Briefly: Inhibition of N-terminal His6-tagged human CDC25B (377 to 550 residues) expressed in Escherichia coli BL21(DE3) cells at 4 uM by spectrofluorimetric analysis. In a few lines: as §2
In assay [8] the target is T4, M-phase inducer phosphatase 1 (Homo sapiens, UniProt P30304).
T4 sequence (P30304 whole entry): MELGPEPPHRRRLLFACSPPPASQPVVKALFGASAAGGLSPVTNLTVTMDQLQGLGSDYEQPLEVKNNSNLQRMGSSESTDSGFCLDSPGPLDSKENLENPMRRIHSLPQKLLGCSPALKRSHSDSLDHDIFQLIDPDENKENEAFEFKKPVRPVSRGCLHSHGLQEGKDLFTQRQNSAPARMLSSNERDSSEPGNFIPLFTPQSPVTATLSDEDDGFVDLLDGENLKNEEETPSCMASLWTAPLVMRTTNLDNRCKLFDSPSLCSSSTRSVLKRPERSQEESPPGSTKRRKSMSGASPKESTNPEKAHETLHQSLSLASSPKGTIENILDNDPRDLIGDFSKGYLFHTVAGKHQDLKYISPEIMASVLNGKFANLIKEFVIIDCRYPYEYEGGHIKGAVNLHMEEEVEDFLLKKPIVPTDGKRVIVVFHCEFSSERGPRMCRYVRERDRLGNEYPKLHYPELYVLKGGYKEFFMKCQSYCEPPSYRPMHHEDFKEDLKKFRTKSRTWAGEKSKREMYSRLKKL
Briefly: Inhibition of N-terminal His6-tagged human CDC25A (336 to 508 residues) expressed in Escherichia coli BL21(DE3) cells using OMFP as substrate by double reciprocal Lineweaver-Burk plot analysis. In a few lines: as §1

Assay [9] relates to A2058. Briefly: Cytotoxicity against human A2058 cells at 50 uM after 48 hrs by MTT assay. The class given is functional, cell-based. In a few lines:
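Cells seeded at 4×10^4/well, treated 24 h after plating with inhibitor or 0.5% (v/v) DMSO vehicle for 24, 48 or 72 h. MTT added, 3 h at 37°C under 5% CO2, formazan solubilised, absorbance at 570 nm. Viability in arbitrary units, mean ± SE of at least three independent experiments versus control. Cells grown in DMEM/10% FBS at 37°C, 5% CO2; BJ-5ta cultured in 4:1 DMEM/Medium 199 with hygromycin B.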
On the technique in general: Formazan colour is commonly taken as a measure of viable cells.

For assay [10], the target named is T1, M-phase inducer phosphatase 2 (Homo sapiens). Briefly: Inhibition of N-terminal His6-tagged human CDC25B (377 to 550 residues) expressed in Escherichia coli BL21(DE3) cells at 1.5 uM by spectrofluorimetric analysis. In a few lines: as §2

The term Ki denotes a dissociation constant, usually derived from enzyme kinetics or from competition with a known ligand. High values mean a looser hold on the target, low ones a stronger hold on the target.

On to `CCOC(=O)c1cccc(Nc2cccc3c(N)cccc23)c1`, for which the inhibition result in assay [1] was “Active”. Also, in assay [2], the Ki amounted to 36 µM.
For `O=C(O)c1cccc(Nc2cc(O)cc3ccccc23)c1`, in assay [1], the inhibition entry was “Active”. The Ki in [2] stood at 5.8 µM.
`c1ccc(Nc2cccc3ccccc23)cc1`: in [1], the inhibition result was “Active”. This molecule had a Ki in assay [3] of 32 µM.
With `CCOC(=O)c1ccccc1Nc1cc(OC)cc2ccccc12`, in [1], the inhibition entry was “Active”. Besides, the Ki in assay [4] was 12.5 µM.
Take `COc1ccc(Nc2ccccc2C(=O)O)c2ccccc12`: the inhibition entry in assay [1] is “Active”. The molecule further registered a Ki in assay [4] of 6.1 µM.
Regarding `Nc1ccc(Nc2cccc(C(=O)O)c2)c2ccccc12`, the inhibition entry in assay [1] and in [5] was “Active” in each case. The same molecule showed an inhibitory constant (Ki) in [2] of 1.4 µM.
As for `COc1ccc(C(=O)c2ccccc2C(=O)O)c2ccccc12`, in [1], the inhibition result is “Active”. In assay [2], the Ki worked out at 7.1 µM.
For the molecule `CCOC(=O)c1ccccc1Nc1cccc2ccccc12`, the inhibition constant (Ki) turned out to be 0.4 µM in assay [6], 0.6 µM in assay [8] and 2.8 µM in assay [4]. Besides, the inhibition entry in [1] was “Active”. For the same molecule, the inhibition result in assay [7] is “inactive”.
Consider `COc1ccc(Nc2cccc(C(=O)O)c2)c2ccccc12`, for which, in assay [1], the inhibition entry was “Active”. Further, the Ki in assay [4] came out at 45 µM.
Turning to `Nc1cccc2c(Nc3ccccc3C(=O)O)cccc12`, the inhibition result in assay [1] was “Active”. In assay [2], this molecule came in with a Ki of 6.5 µM.
As to `CCOC(=O)c1cccc(Nc2cccc3c(O)cccc23)c1`, in [1], the inhibition entry is “Active”. This molecule returned an inhibition constant (Ki) in [2] of 4.9 µM.
`O=C(O)c1cccc(Nc2ccc(O)c3ccccc23)c1`: the inhibition result in assay [1] was “Active”. In addition, the Ki in [4] amounted to 6.4 µM.
For the molecule `O=C(O)c1ccccc1C(=O)c1cc(O)cc2ccccc12`, the inhibition result in assay [1] is “Active”. The molecule further came in with a Ki in assay [2] of 34 µM.
For the molecule `COc1cc(Nc2cccc(C(=O)O)c2)c2ccccc2c1`, in assay [1], the inhibition result is “Active”. In [4], this molecule came in with a Ki of 55 µM.
As for `CCOC(=O)c1ccccc1Nc1cccc2c(O)cccc12`, in assay [1], the inhibition entry is “Active”. Besides, the inhibition constant Ki in assay [2] amounted to 7.4 µM.
With `COc1cc(C(=O)c2ccccc2C(=O)O)c2ccccc2c1`, in assay [1], the inhibition entry was “Active”. In assay [3], this molecule gave a Ki of 36 µM.
For the molecule `CCOC(=O)c1ccccc1C(=O)c1cccc2ccccc12`, in assay [1], the inhibition result is “Active”. Besides, the affinity in assay [3], expressed as Ki, was 54 µM.
For `O=C(O)c1ccccc1Nc1cccc2c(O)cccc12`, in [1], the inhibition result is “Active”. This molecule gave a Ki in assay [2] of 13.4 µM.
Regarding `O=C(O)c1ccccc1Nc1cc(O)cc2ccccc12`, in assay [1], the inhibition entry is “Active”. The molecule further had an inhibitory constant (Ki) in assay [2] of 5.1 µM.
Regarding `Nc1cccc2c(Nc3cccc(C(=O)O)c3)cccc12` [listing 1 of 3 here], in [2], the Ki amounted to 0.8 µM.
On to `CCOC(=O)c1ccccc1Nc1cccc2c(N)cccc12`, for which, in [1], the inhibition entry is “Active”. The molecule further yielded a Ki in assay [2] of 9.9 µM.
As for `CCOC(=O)c1cccc(Nc2cccc3ccccc23)c1`, the inhibition entry in [1] was “Active”. In addition, the Ki in assay [4] is 7.3 µM. For the same molecule, in assay [9], the outcome was Active.
Consider `CCOC(=O)c1ccccc1Nc1ccc(OC)c2ccccc12`, for which the inhibition result in assay [1] is “Active”. In assay [2], this molecule yielded a Ki of 6.9 µM.
With `O=C(O)c1ccccc1Nc1cccc2ccccc12`, the inhibition result in assay [1] is “Active”. The molecule further registered a Ki in assay [4] of 22 µM.
As for `O=C(O)c1cccc(Nc2cccc3ccccc23)c1`, in assay [1], the inhibition entry is “Active”. Further, in assay [3], the inhibitory constant (Ki) came out at 30 µM.
Regarding `COc1cc(Nc2ccccc2C(=O)O)c2ccccc2c1`, in [1], the inhibition result was “Active”. For the same molecule, in assay [2], the inhibition constant (Ki) was 16.9 µM.
For the molecule `Nc1cccc2c(Nc3cccc(C(=O)O)c3)cccc12` [listing 2 of 3 here], the inhibition entry in [1] and in [10] was “Active” in each case.
On to `O=C(O)c1cccc(Nc2cccc3c(O)cccc23)c1`, for which the inhibition result in assay [1] is “Active”. In [2], this molecule registered an inhibition constant (Ki) of 2.9 µM.
`CCOC(=O)c1cccc(Nc2ccc(OC)c3ccccc23)c1`: in assay [1], the inhibition result was “Active”. Moreover, the affinity in assay [2], expressed as Ki, was 11.9 µM.
For the molecule `O=C(O)c1ccccc1C(=O)c1cccc2ccccc12`, the inhibition entry in assay [1] is “Active”. The same molecule registered a Ki in assay [3] of 69 µM.
Consider `Nc1cccc2c(Nc3cccc(C(=O)O)c3)cccc12` [listing 3 of 3 here], for which the inhibitory constant (Ki) worked out at 4 µM in assay [6] and 0.6 µM in assay [8].
For `O=C(O)c1ccccc1Nc1ccc(O)c2ccccc12`, in assay [1], the inhibition entry is “Active”. The same molecule displayed a Ki in assay [2] of 2.7 µM.
